Screening data from PubChem BioAssay.
CHO parental Ca: ATP-evoked calcium signal inhibitors, parental CHO, primary screen, counter-screen for OX1R antagonist project, cell-based, fluorescence, Fluo-8 calcium dye | parental CHO-K1, ATP-induced calcium, Fluo-8 fluorescence | 330,000 compounds, 0.63% hits | inhibition, % at 5.6 µM;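 active means inhibition above that plate's mean sample inhibition plus 3 SD, cut at about 26% in these data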
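Test system: untransfected parental CHO cell line; also added: ATP stimulus; dosing: 5.6 µM, single dose; signal: calcium-sensitive Fluo-8 fluorescence; measure: percent inhibition of ATP-evoked calcium rise, normalized to controls; benchmarks: low control ATP plus DMSO, high control DMSO only; replication: one well per compound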
OXTR potentiate: human OXTR potentiators, primary screen, fluorescence, CHO-OTR cells, Fluo-8 calcium | activation, % at 3 µM | Fluo-8 calcium fluorescence, potentiator mode; 0% = oxytocin EC15, 100% = EC100 | AID 2445, 2010 | 320,000 compounds, 0.061% hits | Oxytocin receptor (Homo sapiens), P30559;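 active means activation above that plate's cutoff, the mean activation of tested compounds plus 3 SD, cut at about 6.6% in these data, passing the limit was not always enough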
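Dosing: Single dose, 3.0 µM nominal final compound concentration | Material: Human OTR in CHO cells | Technique: Kinetic Fluo-8 calcium fluorescence | Benchmarks: EC15 oxytocin alone as 0%, 75 nM oxytocin as 100% | Probe or stimulus: Oxytocin at about EC15, sub-maximal agonist stimulus | Incubation: Compound 6 min at room temperature before oxytocin, 100 s read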
OX1R antag-1: OX1R (HCRTR1) antagonists, primary screen, fluorescence, CHO/OX1R cells, Fluo-8 calcium, orexin A | Orexin/Hypocretin receptor type 1 (Homo sapiens), O43613 | Fluo-8 calcium fluorescence | inhibition, % at 5 µM | 330,000 compounds, 0.43% hits | AID 434989, 2010;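 active means inhibition above its plate's threshold, mean inhibition of all tested compounds on the plate plus 3 SD, cut at about 37% in these data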
V1aR counter: agonists of human V1a receptor, primary screen, counter-screen for OXTR agonist project, fluorescence, CHO-V1R cells | activation, % at 3 µM | Vasopressin V1a receptor (Homo sapiens), P37288 | Fluo-8 calcium fluorescence, agonist mode; 0% DMSO, 100% 3 nM vasopressin | 320,000 compounds, 0.25% hits;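 active means activation above the mean activation of all tested compounds plus 3 SD, per screening run, cut at about 20% in these data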;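 further: signal is peak over basal fluorescence ratio across a 100 second FLIPR read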
Target sequence (P37288 whole entry, looked up): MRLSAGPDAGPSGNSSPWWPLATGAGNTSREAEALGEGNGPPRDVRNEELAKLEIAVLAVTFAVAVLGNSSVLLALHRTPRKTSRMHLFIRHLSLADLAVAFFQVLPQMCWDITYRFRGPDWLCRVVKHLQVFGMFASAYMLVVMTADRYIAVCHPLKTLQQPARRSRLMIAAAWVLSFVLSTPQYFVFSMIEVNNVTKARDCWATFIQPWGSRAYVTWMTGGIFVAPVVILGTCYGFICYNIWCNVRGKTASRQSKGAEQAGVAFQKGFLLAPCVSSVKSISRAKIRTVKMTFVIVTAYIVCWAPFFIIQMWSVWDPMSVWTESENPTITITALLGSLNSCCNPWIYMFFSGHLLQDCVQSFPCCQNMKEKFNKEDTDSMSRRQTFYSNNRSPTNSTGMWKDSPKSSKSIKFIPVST
OX1R antag-2: antagonists of human orexin 1 receptor (OX1R) | 330,000 compounds, 1.8% hits | OX1R-expressing cells, FRET antagonist read-out | Orexin/Hypocretin receptor type 1 (Homo sapiens), O43613 | inhibition, % at 6.6 µM | AID 485270, 2010; in the data active means inhibition mostly above about 38%, no sharp cut-off; inactive means mostly below about 40%
OXTR agonist: human OXTR agonists, primary screen, fluorescence, CHO-OTR cells, Fluo-8 calcium. Oxytocin receptor (Homo sapiens), P30559. Fluo-8 calcium fluorescence; normalized: DMSO 0%, oxytocin 100%. activation, % at 3 µM. 320,000 compounds, 0.32% hits;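 active means activation above the mean of all tested compounds plus 3 SD, cutoff set per screening run, cut at about 20% in these data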;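 further: peak over basal fluorescence ratio from a 100 s FLIPR kinetic read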
Large screens that a line does not name were inactive. Sampled rows, rich in hits. Any-hit rate of the full collection: about 2.7%.

Cc1cc(C)n(-c2cc(C(C)(C)C)nc3c(-c4ccccc4)cnn23)n1	none
CC1CCCCC1NC(=S)Nc1ccc(SC(F)F)cc1 (centres undefined)	OX1R antag-1 40.0
COCCOc1ccc(C(F)(F)F)cc1NC(=O)COC(=O)c1ccc(N2CCCC2=O)cc1	none
CCCCc1ccc(NC(=O)c2cnccn2)cc1	none
Cc1cccc(NC(=O)CCN2CCCC(C)C2)c1 (centres undefined)	none
COc1cccc(-c2cc(CC3(O)CCN(CCCc4ccccc4)CC3)on2)c1	none
CCN(CC(=O)Nc1ccccc1-c1ccccc1)Cc1nc2ccccc2c(=O)[nH]1	OX1R antag-2 66.5
CCOC(=O)[C@H]1[C@H]2COc3ccccc3[C@@H]2N2C(=O)CNC(=O)[C@@]12C	none
Cc1cccc(N=C2NC(=O)c3cc([N+](=O)[O-])ccc32)c1	OX1R antag-2 69.7
COc1ccc2c(C)cc(SCC(=O)c3ccc4c(c3)OCO4)nc2c1	OX1R antag-2 40
COc1c(C)cc(C(=O)C2CCCN(C(=O)c3cc(C)on3)C2)cc1C (centres undefined)	none
CC(OC(=O)c1cc2sccc2n1C)C(=O)NCc1ccc(F)cc1 (centres undefined)	CHO parental Ca 37
Cc1cccc(C)c1NC(=O)CN1CCN(C(=O)c2ccc(OCc3cn4ccccc4n3)cc2)CC1	none
CCN(CC)S(=O)(=O)c1cccc(C(=O)Nc2ccc(S(=O)(=O)NC3=NCCCCC3)cc2)c1	none
CCS(=O)(=O)c1ccc(OC)c(N=Nc2ccc(O)c3ncccc23)c1	none
Cc1ccc(C(=O)Nc2ncc([N+](=O)[O-])s2)cc1	OX1R antag-2 54
O=C(Nc1ccccc1NS(=O)(=O)c1ccc(F)cc1)C1CCCC1	OX1R antag-2 63
O=C(Nc1cccc(Cl)c1)Nc1ccon1	none
O=C(O)CCNS(=O)(=O)c1cccc2nsnc12	none
COC(=O)C1=C(CCc2ccccc2)NC(=O)NC1c1ccc(Br)cc1 (centres undefined)	none
CC1=NN(c2ccccc2)C(=O)/C1=C\c1ccc(Oc2ccc([N+](=O)[O-])cc2[N+](=O)[O-])cc1	OX1R antag-2 50
Cc1ccc(CNC(=O)C2CCC(=O)N(CCc3cccc(F)c3)C2)cc1 (centres undefined)	none
CCC(=O)N1CCc2cc(S(=O)(=O)CCC(=O)N(C)c3ccc(OC)cc3)ccc21	none
Cc1nc2c(-c3ccc(F)cc3)cnn2c2c1CCC2	OX1R antag-2 54
Cc1cccc(CS(=O)(=O)c2nnc([C@H](Cc3ccccc3)NC(=O)OC(C)(C)C)o2)c1	CHO parental Ca 67, OX1R antag-1 57
O=C1C(Cl)=C(NCCN2CCOCC2)C(=O)c2ccccc21	OX1R antag-2 61
Clc1ccc(C(Cn2ccnc2)OCc2c(Cl)cccc2Cl)c(Cl)c1 (centres undefined)	CHO parental Ca 60.2
CC(=O)Nc1ccc(N=NC2C(=O)N(C(N)=S)N=C2C)cc1 (centres undefined)	OX1R antag-2 34
Cc1c(C(=O)N/N=C/c2ccccc2)sc(=S)n1C	OX1R antag-2 92
CCCCn1c(N)c(N(CC)C(=O)c2cccs2)c(=O)[nH]c1=O	none
COc1ccc(Cl)cc1NC(=O)CSc1nc2sccc2c(=O)[nH]1	OX1R antag-2 62.9
O=C(c1cc2ccccc2oc1=O)N(Cc1ccccc1)Cc1ccc2c(c1)OCO2	none
Cc1ccc(Cl)cc1NC(=O)c1cc2ccccc2cc1O	CHO parental Ca 57.5, OX1R antag-1 46.2
CC[C@]1(C(=O)OC)[C@H]2C(=O)N(Cc3ccccc3)C(=O)[C@H]2[C@H]2CN(C)C(=NCc3ccccc3)N21	none (no result: OXTR potentiate, V1aR counter, OXTR agonist)
COc1ccc(-c2nnc3ccc(SCC(=O)N4CCCC4)nn23)cc1	none
C=C(C(=O)c1ccccc1)C(C(=C)C(=O)c1ccccc1)c1ccc(OC)cc1	none
CC1CCCCC12NC(=O)N(CC(=O)NCCc1c[nH]c3ccccc13)C2=O (centres undefined)	none
